Measurements from ChEMBL document CHEMBL4513216, “Probing the Open Global Health Chemical Diversity Library for Multistage-Active Starting Points for Next-Generation Antimalarials” (ACS Infect Dis, 2020).

Assay: Toxicity liver stage against HepG2, at 10uM
Assay type: cell-based
Set-up: test concentration 10 uM, cell line HepG2-A16-CD81EGFP
Settings: human, HepG2-A16-CD81EGFP cells; read-out: INHIBITION
Method in brief: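 Uninfected HepG2-A16-CD81EGFP cells, 3 × 10^3 per well, 1536-well, plated on prespotted compound at 10 μM final, parasite-free screening media added to match infected plates; puromycin 10 μM positive, DMSO 0.5% negative; run in parallel with 48 h PbLuc assay at 37 °C, 5% CO2; viability by CellTiter-Glo luminescence, normalized to controls.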

Row | SMILES | cytotoxicity at 10 µM [%]
1 | O=C1CO[C@H]2CN(C3CCOCC3)C[C@H]2N1Cc1ccc(F)cc1 | -6.35
2 | Cc1ccc(S(=O)(=O)Cc2noc([C@@H]3C[C@@H](O)CN3C)n2)cc1 | 0.847
3 | COc1coc(C(=O)Nc2nc(C)cs2)cc1=O | -3.96
4 | Cc1nn(C2CCS(=O)(=O)C2)c(O)c1CCc1ccccc1 (configuration not stated) | -50.2
5 | CNC(=O)Cn1c(CO)cnc1SCc1ccccc1Cl | 2.6
6 | CCOC(=O)c1ccc(NC(=O)Cn2cc(I)cn2)cc1 | 2.96
7 | COc1cccc(CNC(=O)c2cc(C)nc(N3CCCCC3)n2)c1 | 20
8 | O=C(Nc1cc(-c2ccncc2)no1)C1CCC1 | -12.6
9 | CCn1nc(C)c2nc(C(C)C)nc(N3CCCCC3)c21 | -7.67
10 | Cc1nc(CCC(N)=O)cc(C2CCCCN2S(C)(=O)=O)n1 (configuration not stated) | -13
11 | Cc1ccsc1C(=O)NCc1ccnc(C2CCCOC2)n1 (configuration not stated) | -23.6
12 | Cn1cnc(CN2Cc3nccn3CC2c2ccccc2)c1 (configuration not stated) | 2.98
13 | CCn1ncc(S(=O)(=O)N[C@@H]2CC[C@@H](n3ccnc3C)[C@@H]2O)c1C | 3.65
14 | Cc1c[nH]nc1C1CCCN(c2cnccn2)C1 (configuration not stated) | 8.75
15 | COc1cccc(C(=O)N2C[C@@H](c3ccccc3)[C@@H]3NCCCC[C@@H]32)c1 | -14.1
16 | O=C(c1ccco1)N1CCC(n2nc(-c3cccs3)ccc2=O)CC1 | -32.3
17 | CC(Cn1cccn1)NCC(=O)NC1CCOCC1 (configuration not stated) | 2.51
18 | CC(C)N(C)CC(=O)N1CCCC(n2ccnc2)C1 (configuration not stated) | 5.56
19 | Cc1ccc(-c2nnc(CCC(=O)N3CCCC3c3ccc[nH]3)o2)cc1 (configuration not stated) | -1.31
20 | COc1ccc(NCc2ccccc2N2CCN(C(C)=O)CC2)cn1 | 1.85
21 | CC(C)N(C)C(=O)C1CSCN1S(=O)(=O)c1cc(Cl)ccc1Cl (configuration not stated) | -1.57
22 | O=C(COC1CCOC1)N(CC(F)F)c1cccc(Cl)c1 (configuration not stated) | 3.44
23 | N#Cc1ccc(CN2CCc3sccc3C2)c(F)c1 | -5.13

Row | SMILES | cytotoxicity at 10 µM [%]
24 | OCCC1CCN(c2ccnc3ccsc23)C1 (configuration not stated) | 2.35
25 | Cn1cc(CC(=O)N2CCCC(c3ccn[nH]3)C2)cn1 (configuration not stated) | -4.89
26 | CCCNc1nnc(S(=O)(=O)CCOCC)s1 | 5.96
27 | CC(C)COc1cncc(N2CCCC(CC(N)=O)C2)n1 (configuration not stated) | -1.67
28 | CCN(C(=O)Cn1cc(Cl)cn1)c1ccccc1 | -8.01
29 | CN(CC(=O)NCC(O)c1cccc(F)c1)C(=O)OC(C)(C)C (configuration not stated) | 1.2
30 | CCN(CC)C(=O)CN1CCCC1C(=O)N(C)C (configuration not stated) | 12.5
31 | CCN(Cc1ccccc1C)S(C)(=O)=O | 9.23
32 | COc1ccc(Br)cc1CN(C)C(C)c1nc(C)no1 (configuration not stated) | -4.02
33 | NC(=O)C(Nc1ccc(Cl)cc1)c1ccc(F)cc1 (configuration not stated) | -0.82
34 | COc1ccccc1C1(C(=O)N2CCN(CC(C)O)CC2)CC1 (configuration not stated) | -3.51
35 | CCCc1noc(CCCC(=O)N2CCCC(n3ccnc3C)C2)n1 (configuration not stated) | -2.5
36 | c1ccc(Cc2noc(CN3CCCCC3C3OCCO3)n2)cc1 (configuration not stated) | -2.62
37 | Cc1noc(Cl)c1CC(=O)NCCOc1ccc(F)cc1F | -2.64
38 | Cc1nn(C(C)C)c(C)c1NC(=O)c1ccc(F)cc1 | -2.27
39 | Cc1ccc(C(=O)NS(C)(=O)=O)cc1-n1cccc1 | -3.47
40 | COCc1nc(C(=O)N(Cc2ccccc2)CC(C)C(=O)O)cs1 (configuration not stated) | 4
41 | Cc1cc(C)cc(C(=O)Nc2ccc(CC3CC(=O)NC3=O)cc2)c1 (configuration not stated) | -3
42 | C=C(C)CN(CC)S(=O)(=O)c1cccc(F)c1C#N | -6.03
43 | CC(C)(C)n1nc(C(=O)NC2CCN(CC(N)=O)CC2)cc1C1CC1 | 0.196
44 | CC(C)NC(=O)CN(C)C1CCN(c2ccc(Cl)cn2)CC1 | 3.5
45 | NC(=O)C1CCN(C(=O)c2ccccc2OCc2ccccc2Cl)CC1 | -9.4
46 | COCCN(CCC#N)Cn1cc(Cl)cn1 | 4.68

Row | SMILES | cytotoxicity at 10 µM [%]
47 | Cc1cnc(CN(C)Cc2cccc(OC(F)(F)F)c2)cn1 | 2.4
48 | Cc1cc(NC2CCN(c3ccccc3)C2)n2ncnc2n1 (configuration not stated) | 14.7
49 | Cc1ccc(NC(=O)CN2CCCNC2=O)c(SC(F)(F)F)c1 | -1.96
50 | CS(=O)(=O)CCC(=O)NC1(c2cccc(Br)c2)CC1 | -11.1
51 | COc1ccc(CN(C)C(=O)CCc2c(C)nc(C)[nH]c2=O)cc1OC | -11.2
52 | CCCOc1ccc(NC(=O)NCCC(=O)N(C)C)cc1Cl | -10.9
53 | O=C(Cc1cccs1)NC1CCN(c2cccc(F)c2)CC1 | -24.2
54 | Cc1cc(N2CCC(N(C)C(=O)Nc3ccccc3)CC2)nc(C)n1 | -19.4
55 | CCC(CC)CN1CCC2(CCC(=O)N2OCc2ccccc2F)CC1 | 6.69
56 | CCN(C)C(=O)c1ccc(N(C)Cc2cc(-c3ccncc3)no2)nc1 | -2.04
57 | CCCOc1c(CNC2CCSC2)cccc1OC (configuration not stated) | 4.36
58 | O=C1CCCN1CCN1CC=C(c2cnn(C3CCS(=O)(=O)C3)c2)CC1 (configuration not stated) | -0.36
59 | CCn1c(CN(C)C)nnc1C1CCN(Cc2ccc(Cl)cc2)CC1 | 1.77
60 | COc1c(F)cc(CN2CCC3(CC2)CN(C)C(=O)O3)cc1Cl | 8.08
61 | Cc1cc(C2CCCN2C(=O)CN2C(=O)OC(C)(C)C2=O)on1 (configuration not stated) | -14.1
62 | Cc1ccc(N2CCN(C(=O)[C@@H]3CCC(=O)N3)CC2=O)cc1 | -4.18
63 | Cc1ccc([C@H]2CN(CCO)C[C@@H]2NC(=O)CN2CCCCC2=O)o1 | 2.1
64 | COc1cccc(Cn2cc(C3=CCN(CCO)CC3)cn2)c1 | -10.2
65 | CC(=O)c1cc(CC(=O)N2CCN(S(=O)(=O)c3ccccc3)CC2)cs1 | -0.943
66 | Cc1ccc(N2CC[C@@]3(O)CCN(S(C)(=O)=O)C[C@H]3C2)nn1 | 7.99
67 | Cc1cc(C(=O)N2CCCCC2c2nc3cc(F)ccc3[nH]2)no1 (configuration not stated) | 19.6
68 | CN(C)c1ccc(CC(=O)N2CCOCC(O)C2)cc1 (configuration not stated) | 13.3
69 | COCCCC1(CO)CCCN(CCc2ccccn2)C1 (configuration not stated) | 7.42

Row | SMILES | cytotoxicity at 10 µM [%]
70 | CC(c1ccco1)n1cc(-c2cc(CN3CCCC3)cs2)nn1 (configuration not stated) | -23.6
71 | Cc1nc(C2CCN(CC(=O)NC3CC3)CC2)cc(N2CCOCC2)n1 | 2.39
72 | CSCC(=O)N1C[C@@H](C)[C@](O)(C(C)C)C1 | 9.24
73 | c1ccc(Cn2cccn2)c(CN2CCC3(CCCNC3)C2)c1 (configuration not stated) | -13
74 | CCC(C(=O)N(C)Cc1cc(-c2ccccc2)n[nH]1)n1cccn1 (configuration not stated) | -7.35
75 | CCOCc1nc2c(c(NCc3cc(C)on3)n1)CCN(C(C)=O)CC2 | 2.24
76 | CC(=O)NCCNc1nc(C2CCCC2)nc2c1cnn2C | 7.39
77 | CNc1nc(CN2C[C@@H](NC(C)=O)[C@H](c3ccc(C)o3)C2)cs1 | -42.4
78 | NC(=O)c1cc(-n2cc(-c3cccc(C(=O)O)c3)cn2)cs1 | -0.387
79 | Cc1cc(N2CCN(Cc3nccn3C)CC2)cc(C)n1 | 15.7
80 | Cc1nc[nH]c1-c1nc2cc(S(=O)(=O)N3CCCC3)ccc2n1C | -14.2
81 | COc1cccc(OC)c1CN1CCC2(CC(Nc3ccncn3)C2)C1 (configuration not stated) | 3.71
82 | O=C(NCCc1ccco1)Nc1cc(C(F)(F)F)c[nH]c1=O | -12.3
83 | N#Cc1cc(F)ccc1CN1CCCCC1Cn1cccn1 (configuration not stated) | -2.93
84 | Cc1cc(NC(=O)CN2CCCC2c2c(C)nn(C)c2C)on1 (configuration not stated) | -2.9
85 | CN(C)c1cc(C(=O)N2CCCCCC2)ccn1 | -8.83
86 | Cc1cc(CN2CCN(C(=O)CCCc3nc(C(C)C)no3)CC2)on1 | -9.05
87 | COc1cccc(CC(=O)N2CCCC(n3nc(C)cc3C)C2)c1 (configuration not stated) | 0.441
88 | Cc1nc(C)n(CC2CCCN(Cc3cn4c(C)cccc4n3)C2)n1 (configuration not stated) | -6.01
89 | Cc1cnn(CC2CCCCN2CCCS(C)(=O)=O)c1 (configuration not stated) | -10.1
90 | COc1ccc(CC(=O)N2CCCC(n3cccn3)C2)cc1F (configuration not stated) | -4.62
91 | O=C(NCCCN1CCc2ccccc2C1)c1ccccc1Br | -10.2
92 | COc1cc(C(=O)NC(CC(=O)O)c2cccs2)cc(OC)c1C (configuration not stated) | -19.1

Row | SMILES | cytotoxicity at 10 µM [%]
93 | COc1ccc(COCC(O)CNC(=O)c2cc(C)no2)cc1 (configuration not stated) | 0.742
94 | COC1CCN(C(=O)CCc2c(C)nc3ccnn3c2C)CC1 | -5.72
95 | CC(C)(O)CN1CCN(C(=O)c2sccc2C2CC2)CC1 | 5.37
96 | CCc1nc(CN2CCN(C(=O)CCc3ccccc3)CC2)cs1 | 5.25
97 | CCn1cnnc1CNC(=O)N1CCCN(C(C)=O)CC1 | 1.18
98 | CCN(CC)CCCNc1nc(C)nc2c1CCN(C)C2 | 3.19
99 | CN(C)C1CCN(C(=O)c2ccnn2-c2ccc3ccccn23)CC1 | -114
100 | O=C(c1ccco1)N1C[C@@H]2CN(c3ccccn3)C[C@@H]2C1 | -1.27
101 | CC(C)C(=O)N1CCN(Cc2ccccn2)CC2(CC(=O)N(C)C2)C1 (configuration not stated) | 0.0515
102 | O=C(c1ccoc1)N1CC[C@H]2OCC[C@@]2(COc2ncccc2F)C1 | -9.31
103 | Cc1noc([C@@H]2C[C@H]3CN(Cc4cc(C)on4)C[C@H]3O2)n1 | -9.33
104 | O=C(C1CCC1)N1C[C@@H](c2ccsc2)[C@@H]2CN(C3CCCC3)CC[C@@H]21 | -1.51
105 | Cc1nn(C(C)C)c(C)c1CN1CCN(C2CCCCC2)C(=O)C1 | 6.63
106 | c1coc(CN2CCCC3(COCCN(Cc4c[nH]nn4)C3)C2)c1 (configuration not stated) | -12.2
107 | CC(=O)NCC(=O)N1CC[C@H](OCC2CC2)[C@@H]1Cc1cccnc1 | -1.99
108 | Cc1sc(CN)nc1-c1ccc(Cl)cc1 | -3.07
109 | O=c1c2sccc2nc2n1CCN(Cc1ccsc1)CC2 | -25.4
110 | Cc1nc(N2CCOCC2)nc2c1CCN(Cc1cccnc1)CC2 | -0.368
111 | CC(C)N(C)Cc1cncc2c1CCN(Cc1cccs1)C2 | -112
112 | CC(C)n1cc(-n2cc3nc(N4CCOCC4)[nH]cc-3c2=O)cn1 | 4.48
